# Results published in ChEMBL document CHEMBL2331236, “Synthesis and biological evaluation of 1-(2-hydroxy-3-phenyloxypropyl)piperazine derivatives as T-type calcium channel blockers” (Bioorg Med Chem Lett, 2013).
# Key:
# [1] = biological target: T1, Voltage-dependent T-type calcium channel subunit alpha-1G (Homo sapiens, UniProt O43497); assay: Inhibition of alpha-1G calcium channel in human HEK293 cells at 10 uM by FDSS6000 fluorescence-based assay
# [2] = biological target: T1, Voltage-dependent T-type calcium channel subunit alpha-1G; assay: Inhibition of alpha-1G calcium channel in human HEK293 cells by whole-cell patch-clamp method; assay type: cell-based
# Method in brief: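 Whole-cell recordings used α1G T-type channels. Pipette solution (mM): 130 KCl, 11 EGTA, 5 Mg-ATP, 10 HEPES, pH 7.4. Bath (mM): 140 NaCl, 2 CaCl2, 10 HEPES, 10 glucose, pH 7.4. Currents were evoked every 15 s by a 50 ms step from −100 to −30 mV. IC50 for peak-current inhibition came from dose-response curve fitting of raw data.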
# [3] = tested on: HEK293; assay: Selectivity ratio of IC50 for human ERG to IC50 for alpha-1G calcium channel in human HEK293 cells; assay type: cell-based
# [4] = biological target: Voltage-gated inwardly rectifying potassium channel KCNH2 (Homo sapiens, UniProt Q12809); assay: Inhibition of human ERG
# Sequence of Voltage-gated inwardly rectifying potassium channel KCNH2 (Q12809 whole entry): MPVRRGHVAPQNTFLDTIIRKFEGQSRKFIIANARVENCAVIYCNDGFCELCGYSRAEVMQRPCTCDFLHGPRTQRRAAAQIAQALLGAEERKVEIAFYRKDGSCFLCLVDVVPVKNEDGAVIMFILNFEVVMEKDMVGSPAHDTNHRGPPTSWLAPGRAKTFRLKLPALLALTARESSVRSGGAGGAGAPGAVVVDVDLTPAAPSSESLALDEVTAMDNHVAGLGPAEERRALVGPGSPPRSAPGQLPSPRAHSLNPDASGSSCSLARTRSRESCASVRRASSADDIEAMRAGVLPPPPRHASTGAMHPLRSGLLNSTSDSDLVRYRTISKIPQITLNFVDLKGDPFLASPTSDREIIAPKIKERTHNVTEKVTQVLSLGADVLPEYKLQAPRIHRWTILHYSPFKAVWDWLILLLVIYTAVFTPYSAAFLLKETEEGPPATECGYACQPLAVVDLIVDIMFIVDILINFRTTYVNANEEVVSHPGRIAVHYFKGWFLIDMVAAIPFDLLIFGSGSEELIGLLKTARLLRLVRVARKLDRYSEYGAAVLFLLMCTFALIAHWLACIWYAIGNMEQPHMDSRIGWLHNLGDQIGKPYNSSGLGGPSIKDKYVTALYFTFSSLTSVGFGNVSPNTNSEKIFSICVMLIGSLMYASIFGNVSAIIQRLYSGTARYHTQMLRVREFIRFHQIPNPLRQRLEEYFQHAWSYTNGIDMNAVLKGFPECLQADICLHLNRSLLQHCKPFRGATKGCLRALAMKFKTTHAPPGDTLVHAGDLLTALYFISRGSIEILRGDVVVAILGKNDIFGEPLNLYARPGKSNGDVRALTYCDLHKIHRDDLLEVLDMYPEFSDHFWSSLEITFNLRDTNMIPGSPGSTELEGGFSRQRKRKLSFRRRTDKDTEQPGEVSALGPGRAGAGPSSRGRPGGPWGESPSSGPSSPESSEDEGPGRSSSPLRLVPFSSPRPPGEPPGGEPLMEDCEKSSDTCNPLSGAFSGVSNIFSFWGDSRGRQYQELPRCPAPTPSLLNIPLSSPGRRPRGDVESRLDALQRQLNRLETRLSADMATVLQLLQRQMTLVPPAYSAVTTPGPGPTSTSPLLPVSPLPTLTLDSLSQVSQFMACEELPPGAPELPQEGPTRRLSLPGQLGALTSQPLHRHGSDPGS
# [5] = Tmax in ICR mouse brain at 10 mg/kg, po; assay type: ADME, organism-based; set-up: dose 10 mg/kg, route oral
# Method in brief: (§1)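 ICR mice were dosed orally at 10 mg/kg, with n = 3 per time point. Plasma and brain concentrations were followed over time. Cmax, Tmax, AUClast, AUC0-∞ and terminal half-life were taken from the concentration–time profiles, and values are means.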
# [6] = Cmax in ICR mouse brain at 10 mg/kg, po; assay type: ADME, organism-based; set-up: dose 10 mg/kg, route oral
# Method in brief: as §1
# [7] = (§2) AUClast in ICR mouse brain at 10 mg/kg, po; assay type: ADME, organism-based; set-up: time 0 - last, dose 10 mg/kg, route oral; conditions: ICR, brain
# Method in brief: as §1
# [8] = Terminal half life in ICR mouse brain at 10 mg/kg, po; assay type: ADME, organism-based; set-up: dose 10 mg/kg, route oral; conditions: read-out: beta t1/2
# Method in brief: as §1
# [9] = tested on: Brain; assay: AUC (0 to infinity) in ICR mouse brain at 10 mg/kg, po; assay type: ADME, organism-based; set-up: dose 10 mg/kg, route oral, time infinity; conditions: in vivo
# Method in brief: as §1
# [10] = Oral bioavailability in ICR mouse at 10 mg/kg; assay type: ADME, organism-based; conditions: in vivo
# [11] = Ratio of AUC in brain to AUC in plasma of ICR mouse at 10 mg/kg, po; assay type: ADME, organism-based; set-up: dose 10 mg/kg, route oral
# Method in brief: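 ICR mice dosed orally at 10 mg/kg; plasma and brain sampled over time (n = 3 per time point). AUC (taken as dose/clearance) computed for each matrix from mean concentration–time profiles; brain-to-plasma ratio reported as AUCbrain/AUCplasma […], from mean values.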
# [12] = Tmax in ICR mouse plasma at 10 mg/kg, po; assay type: ADME, organism-based; set-up: dose 10 mg/kg, route oral
# Method in brief: as §1
# [13] = Terminal half life in ICR mouse plasma at 10 mg/kg, po; assay type: ADME, organism-based; set-up: dose 10 mg/kg, route oral; conditions: read-out: beta t1/2
# Method in brief: as §1
# [14] = Cmax in ICR mouse plasma at 10 mg/kg, po; assay type: ADME, organism-based; set-up: dose 10 mg/kg, route oral
# Method in brief: as §1
# [15] = AUClast in ICR mouse plasma at 10 mg/kg, po; assay type: ADME, organism-based; set-up: time 0 - last, dose 10 mg/kg, route oral
# Method in brief: as §1
# [16] = AUC (0 to infinity) in ICR mouse plasma at 10 mg/kg, po; assay type: ADME, organism-based; set-up: time infinity, dose 10 mg/kg, route oral
# Method in brief: as §1
# [17] = tested on: Brain; assay: as §2; assay type: ADME, organism-based; set-up: time 0 - last, dose 10 mg/kg, route oral; conditions: in vivo
# Method in brief: as §1
# T1 sequence (O43497 whole entry): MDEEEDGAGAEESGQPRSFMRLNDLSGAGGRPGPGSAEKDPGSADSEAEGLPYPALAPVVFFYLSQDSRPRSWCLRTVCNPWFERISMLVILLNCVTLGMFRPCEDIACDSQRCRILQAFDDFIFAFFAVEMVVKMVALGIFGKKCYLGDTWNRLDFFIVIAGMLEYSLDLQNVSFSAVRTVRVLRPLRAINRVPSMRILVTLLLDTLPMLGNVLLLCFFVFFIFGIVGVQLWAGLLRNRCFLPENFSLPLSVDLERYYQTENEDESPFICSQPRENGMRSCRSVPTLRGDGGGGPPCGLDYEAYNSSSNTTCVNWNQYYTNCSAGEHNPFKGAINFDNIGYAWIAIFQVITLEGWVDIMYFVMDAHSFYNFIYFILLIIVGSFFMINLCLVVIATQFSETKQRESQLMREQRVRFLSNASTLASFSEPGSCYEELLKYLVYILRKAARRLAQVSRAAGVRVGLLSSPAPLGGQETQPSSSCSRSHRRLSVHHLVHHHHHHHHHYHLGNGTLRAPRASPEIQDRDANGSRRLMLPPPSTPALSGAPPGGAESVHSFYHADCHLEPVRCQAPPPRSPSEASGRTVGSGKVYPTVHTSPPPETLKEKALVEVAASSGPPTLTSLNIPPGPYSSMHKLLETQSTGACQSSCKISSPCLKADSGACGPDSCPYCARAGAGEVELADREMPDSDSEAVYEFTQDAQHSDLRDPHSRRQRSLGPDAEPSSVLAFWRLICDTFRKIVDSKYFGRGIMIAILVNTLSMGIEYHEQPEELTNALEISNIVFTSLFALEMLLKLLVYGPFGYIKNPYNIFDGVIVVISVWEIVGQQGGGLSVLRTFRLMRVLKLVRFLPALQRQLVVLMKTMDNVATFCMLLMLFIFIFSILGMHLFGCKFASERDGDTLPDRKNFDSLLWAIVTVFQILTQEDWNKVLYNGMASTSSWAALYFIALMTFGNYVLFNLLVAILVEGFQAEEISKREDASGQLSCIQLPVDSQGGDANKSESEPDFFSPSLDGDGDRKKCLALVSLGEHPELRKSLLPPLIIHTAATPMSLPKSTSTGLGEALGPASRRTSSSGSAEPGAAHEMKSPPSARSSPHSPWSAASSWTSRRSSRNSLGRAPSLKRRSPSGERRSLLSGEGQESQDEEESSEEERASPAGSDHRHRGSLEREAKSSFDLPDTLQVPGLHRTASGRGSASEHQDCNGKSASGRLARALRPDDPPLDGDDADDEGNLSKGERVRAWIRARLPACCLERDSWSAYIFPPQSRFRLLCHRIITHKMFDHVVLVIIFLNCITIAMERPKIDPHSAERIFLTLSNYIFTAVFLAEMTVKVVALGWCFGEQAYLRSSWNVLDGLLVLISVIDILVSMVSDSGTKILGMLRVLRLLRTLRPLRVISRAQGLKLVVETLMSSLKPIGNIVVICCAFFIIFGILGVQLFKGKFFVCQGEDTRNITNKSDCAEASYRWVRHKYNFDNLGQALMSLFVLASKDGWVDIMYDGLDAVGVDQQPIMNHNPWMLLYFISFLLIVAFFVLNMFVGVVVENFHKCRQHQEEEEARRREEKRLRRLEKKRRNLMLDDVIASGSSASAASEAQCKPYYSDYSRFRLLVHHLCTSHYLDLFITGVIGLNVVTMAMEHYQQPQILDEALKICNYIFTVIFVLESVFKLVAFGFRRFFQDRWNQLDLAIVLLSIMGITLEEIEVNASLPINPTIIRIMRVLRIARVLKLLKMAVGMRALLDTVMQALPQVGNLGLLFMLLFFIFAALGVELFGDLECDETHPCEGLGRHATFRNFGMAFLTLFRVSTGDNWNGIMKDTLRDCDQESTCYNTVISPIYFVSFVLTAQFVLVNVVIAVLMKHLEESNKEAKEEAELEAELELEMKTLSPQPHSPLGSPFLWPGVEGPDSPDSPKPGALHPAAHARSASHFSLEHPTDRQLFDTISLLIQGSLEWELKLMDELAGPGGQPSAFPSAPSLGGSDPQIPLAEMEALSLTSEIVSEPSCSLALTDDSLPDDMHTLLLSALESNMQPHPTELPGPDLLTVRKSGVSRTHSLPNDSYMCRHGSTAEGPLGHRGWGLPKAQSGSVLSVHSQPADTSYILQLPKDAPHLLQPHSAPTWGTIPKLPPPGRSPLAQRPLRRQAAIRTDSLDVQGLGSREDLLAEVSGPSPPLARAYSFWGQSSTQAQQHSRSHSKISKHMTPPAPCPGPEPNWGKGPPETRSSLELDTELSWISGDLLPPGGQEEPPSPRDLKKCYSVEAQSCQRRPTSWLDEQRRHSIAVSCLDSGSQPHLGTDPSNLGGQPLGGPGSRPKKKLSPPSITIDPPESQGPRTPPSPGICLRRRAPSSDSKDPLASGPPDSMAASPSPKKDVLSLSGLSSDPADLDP
compound,measurement,setting,value
O[C@H](COc1ccc(F)cc1)CN1CCN(c2ccccc2F)CC1,inhibition,[1],42%
O[C@@H](COc1ccc(C(F)(F)F)cc1)CN1CCN(Cc2c(F)cccc2Cl)CC1,inhibition,[1],44.6%
O[C@@H](COc1ccc(C(F)(F)F)cc1)CN1CCN(Cc2cccc(Cl)c2)CC1,inhibition,[1],43.1%
O[C@@H](COc1ccc(F)cc1)CN1CCN(Cc2ccc(Cl)cc2)CC1,inhibition,[1],50.1%
O[C@@H](COc1ccc(Cl)cc1)CN1CCN(c2ccccc2F)CC1,inhibition,[1],46.9%
O[C@H](COc1ccc(Cl)cc1)CN1CCN(Cc2ccccc2F)CC1,inhibition,[1],41.5%
COc1ccccc1N1CCN(C[C@H](O)COc2ccc(Cl)cc2)CC1,inhibition,[1],48.8%
O[C@@H](COc1ccc(Cl)cc1)CN1CCN(Cc2c(F)cccc2Cl)CC1,inhibition,[1],40.9%
COc1ccccc1N1CCN(C[C@@H](O)COc2ccc(Cl)cc2)CC1,inhibition,[1],47.4%
O[C@H](COc1ccc(Cl)cc1)CN1CCN(Cc2ccc(Cl)cc2)CC1,IC50,[2],1080 nM
same,inhibition,[1],56.5%
COc1cccc(N2CCN(C[C@H](O)COc3ccc(Cl)cc3)CC2)c1,inhibition,[1],46%
COc1cccc(N2CCN(C[C@@H](O)COc3ccc(Cl)cc3)CC2)c1,inhibition,[1],44.6%
O[C@@H](COc1ccc(F)cc1)CN1CCN(Cc2ccc(Cl)c(Cl)c2)CC1,Ratio IC50,[3],8.7
same,IC50,[4],870 nM
same,IC50,[2],100 nM
same,inhibition,[1],69.5%
COc1ccccc1N1CCN(C[C@@H](O)COc2ccc(C(F)(F)F)cc2)CC1,Ratio IC50,[3],2.21
same,IC50,[4],3950 nM
same,IC50,[2],1790 nM
same,inhibition,[1],56.2%
O[C@@H](COc1ccc(C(F)(F)F)cc1)CN1CCN(Cc2ccccc2F)CC1,inhibition,[1],45.5%
COc1cccc(N2CCN(C[C@H](O)COc3ccc(F)cc3)CC2)c1,inhibition,[1],44.5%
O[C@H](COc1ccc(F)cc1)CN1CCN(Cc2ccccc2F)CC1,inhibition,[1],20.3%
O[C@@H](COc1ccc(C(F)(F)F)cc1)CN1CCN(Cc2ccc(Cl)c(Cl)c2)CC1,Ratio IC50,[3],7.24
same,IC50,[4],9200 nM
same,IC50,[2],1270 nM
same,inhibition,[1],38.8%
O[C@H](COc1ccc(F)cc1)CN1CCN(Cc2c(F)cccc2Cl)CC1,IC50,[2],11400 nM
same,inhibition,[1],62.1%
O[C@H](COc1ccc(C(F)(F)F)cc1)CN1CCN(c2ccccc2F)CC1,inhibition,[1],48.9%
O[C@@H](COc1ccc(F)cc1)CN1CCN(Cc2c(F)cccc2Cl)CC1,IC50,[2],12300 nM
same,inhibition,[1],56.5%
O[C@@H](COc1ccc(Cl)cc1)CN1CCN(Cc2ccc(Cl)c(Cl)c2)CC1,inhibition,[1],48.6%
O[C@@H](COc1ccc(C(F)(F)F)cc1)CN1CCN(c2ccc(F)cc2)CC1,inhibition,[1],53.7%
O[C@@H](COc1ccc(Cl)cc1)CN1CCN(Cc2ccccc2F)CC1,inhibition,[1],35.8%
O[C@H](COc1ccc(F)cc1)CN1CCN(c2ccc(F)cc2)CC1,inhibition,[1],50%
COc1ccccc1N1CCN(C[C@H](O)COc2ccc(C(F)(F)F)cc2)CC1,inhibition,[1],50.8%
O[C@H](COc1ccc(Cl)cc1)CN1CCN(Cc2ccc(Cl)c(Cl)c2)CC1,inhibition,[1],41.2%
O[C@H](COc1ccc(F)cc1)CN1CCN(Cc2ccc(Cl)cc2)CC1,Ratio IC50,[3],0.87
same,IC50,[4],1350 nM
same,IC50,[2],1560 nM
same,inhibition,[1],65.8%
O[C@@H](COc1ccc(Cl)cc1)CN1CCN(Cc2cccc(Cl)c2)CC1,inhibition,[1],46%
O[C@H](COc1ccc(C(F)(F)F)cc1)CN1CCN(Cc2cccc(Cl)c2)CC1,inhibition,[1],43.4%
O[C@@H](COc1ccc(C(F)(F)F)cc1)CN1CCN(c2ccccc2F)CC1,inhibition,[1],50.2%
COc1cccc(N2CCN(C[C@H](O)COc3ccc(C(F)(F)F)cc3)CC2)c1,Tmax,[5],15 min
same,Cmax,[6],4660 ng/mL
same,AUC(0-t),[7],8290 ng·h/mL
same,half-life,[8],474 min
same,AUC,[9],686.6 µg·min/g
same,bioavailability,[10],67.2%
same,Kp,[11],3.46
same,Tmax,[12],15 min
same,half-life,[13],102 min
same,Cmax,[14],1570 ng/mL
same,AUC(0-t),[15],3140 ng·h/mL
same,AUC(0-inf),[16],3300 ng·h/mL
same,Ratio IC50,[3],8.5
same,IC50,[4],4080 nM
same,IC50,[2],480 nM
same,inhibition,[1],68.5%
O[C@H](COc1ccc(C(F)(F)F)cc1)CN1CCN(Cc2c(F)cccc2Cl)CC1,Tmax,[5],30 min
same,Cmax,[6],870 ng/mL
same,AUClast,[17],119.1 µg·min/g
same,half-life,[8],186 min
same,bioavailability,[10],9.94%
same,Kp,[11],7.63
same,Tmax,[12],15 min
same,half-life,[13],56.5 min
same,Cmax,[14],197 ng/mL
same,AUC(0-t),[15],260 ng·h/mL
same,AUC(0-inf),[16],276 ng·h/mL
same,Ratio IC50,[3],18.4
same,IC50,[4],14000 nM
same,IC50,[2],760 nM
same,inhibition,[1],55.1%
O[C@@H](COc1ccc(F)cc1)CN1CCN(Cc2ccccc2F)CC1,inhibition,[1],23.8%
O[C@@H](COc1ccc(F)cc1)CN1CCN(Cc2cccc(Cl)c2)CC1,IC50,[2],2100 nM
same,inhibition,[1],61.1%
O[C@H](COc1ccc(Cl)cc1)CN1CCN(Cc2c(F)cccc2Cl)CC1,Ratio IC50,[3],1.46
same,IC50,[4],2070 nM
same,IC50,[2],1420 nM
same,inhibition,[1],54.4%
O[C@@H](COc1ccc(F)cc1)CN1CCN(c2ccc(F)cc2)CC1,inhibition,[1],47.5%
O[C@H](COc1ccc(C(F)(F)F)cc1)CN1CCN(c2ccc(F)cc2)CC1,IC50,[2],15500 nM
same,inhibition,[1],59.2%
COc1cccc(N2CCN(C[C@@H](O)COc3ccc(F)cc3)CC2)c1,IC50,[2],12000 nM
same,inhibition,[1],61.3%
O[C@H](COc1ccc(C(F)(F)F)cc1)CN1CCN(Cc2ccccc2F)CC1,inhibition,[1],48.6%
O[C@@H](COc1ccc(F)cc1)CN1CCN(c2ccccc2F)CC1,inhibition,[1],51.1%
COc1ccccc1N1CCN(C[C@@H](O)COc2ccc(F)cc2)CC1,inhibition,[1],50.7%
O[C@H](COc1ccc(F)cc1)CN1CCN(Cc2ccc(Cl)c(Cl)c2)CC1,Ratio IC50,[3],1.26
same,IC50,[4],290 nM
same,IC50,[2],230 nM
same,inhibition,[1],64.2%
O[C@H](COc1ccc(C(F)(F)F)cc1)CN1CCN(Cc2ccc(Cl)c(Cl)c2)CC1,inhibition,[1],45.6%
O[C@H](COc1ccc(C(F)(F)F)cc1)CN1CCN(Cc2ccc(Cl)cc2)CC1,IC50,[2],4230 nM
same,inhibition,[1],56.6%
O[C@H](COc1ccc(F)cc1)CN1CCN(Cc2cccc(Cl)c2)CC1,IC50,[2],2580 nM
same,inhibition,[1],65.8%
O[C@H](COc1ccc(Cl)cc1)CN1CCN(c2ccccc2F)CC1,inhibition,[1],35.9%
COc1ccccc1N1CCN(C[C@H](O)COc2ccc(F)cc2)CC1,inhibition,[1],41%
O[C@H](COc1ccc(Cl)cc1)CN1CCN(c2ccc(F)cc2)CC1,inhibition,[1],28.3%
COc1cccc(N2CCN(C[C@@H](O)COc3ccc(C(F)(F)F)cc3)CC2)c1,inhibition,[1],43.9%
O[C@@H](COc1ccc(Cl)cc1)CN1CCN(c2ccc(F)cc2)CC1,inhibition,[1],39.7%
O[C@@H](COc1ccc(Cl)cc1)CN1CCN(Cc2ccc(Cl)cc2)CC1,inhibition,[1],42.1%
O[C@@H](COc1ccc(C(F)(F)F)cc1)CN1CCN(Cc2ccc(Cl)cc2)CC1,inhibition,[1],61.5%
O[C@H](COc1ccc(Cl)cc1)CN1CCN(Cc2cccc(Cl)c2)CC1,inhibition,[1],52.2%
